Test results as given in ChEMBL document CHEMBL1155099, “Natural products in parallel synthesis: triazole libraries of nonactic acid” (2008).
≈ marks a conversion by molar mass, not a printed value. Calls of active or inactive are those of the source. The rule behind the calls is not given here.

How the values were obtained:
[1] = tested on: Escherichia coli; assay: Antibacterial activity against Escherichia coli by almar blue dye reduction assay; assay type: functional
Outline: (§1)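 Compounds advanced from the 1 mM screen were tested over a dilution series, with a top concentration of 1 mM, using Alamar Blue dye reduction. MIC is the lowest concentration with no dye reduction. Where inhibition was partial with some growth at the top concentration, the value is reported as '>'.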

[2] = tested on: Pseudomonas aeruginosa; assay: Antimicrobial activity against Pseudomonas aeruginosa by almar blue dye reduction assay; assay type: functional; outline: as §1
[3] = tested on: Candida albicans; assay: Antifungal activity against Candida albicans by almar blue dye reduction assay; assay type: functional; outline: as §1
[4] = tested on: Bacillus cereus; assay: Antibacterial activity against Bacillus cereus by almar blue dye reduction assay; assay type: functional; outline: as §1
[5] = tested on: Staphylococcus aureus; assay: Antibacterial activity against Staphylococcus aureus by almar blue dye reduction assay; assay type: functional; outline: as §1
[6] = tested on: Cryptococcus neoformans; assay: Antifungal activity against Cryptococcus neoformans at by almar blue dye reduction assay; assay type: functional; outline: as §1
[7] = tested on: Bacillus anthracis; assay: Antibacterial activity against Bacillus anthracis by almar blue dye reduction assay; assay type: functional
[8] = tested on: Saccharomyces cerevisiae; assay: Antifungal activity against Saccharomyces cerevisiae by almar blue dye reduction assay; assay type: functional; outline: as §1
[9] = tested on: Bacillus subtilis; assay: Antibacterial activity against Bacillus subtilis by almar blue dye reduction assay; assay type: functional; outline: as §1
[10] = tested on: Pseudomonas aeruginosa; assay: Antibacterial activity against Pseudomonas aeruginosa at 1 mM by almar blue dye reduction assay; assay type: functional, organism-based
Outline: (§2)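 Single-point primary screen at 1 mM using Alamar Blue dye reduction as the growth read-out.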

[11] = tested on: Staphylococcus aureus; assay: Antibacterial activity against Staphylococcus aureus at 1 mM by almar blue dye reduction assay; assay type: functional, organism-based; outline: as §2
[12] = tested on: Escherichia coli; assay: Antibacterial activity against Escherichia coli at 1 mM by almar blue dye reduction assay; assay type: functional, organism-based; outline: as §2
[13] = tested on: Candida albicans; assay: Antifungal activity against Candida albicans at 1 mM by almar blue dye reduction assay; assay type: functional, organism-based; outline: as §2
[14] = tested on: Saccharomyces cerevisiae; assay: Antifungal activity against Saccharomyces cerevisiae at 1 mM by almar blue dye reduction assay; assay type: functional, organism-based; outline: as §2

Structure (SMILES)	MIC [1]	MIC [2]	MIC [3]	MIC [4]	MIC [5]	MIC [6]	MIC [7]	MIC [8]	MIC [9]	Activity [10]	Activity [11]	Activity [12]	Activity [13]	Activity [14]
CCOC(=O)C#Cc1cn([C@H](C)CC2CCC([C@@H](C)C(=O)N3CCN(CC4CCCO4)CC3)O2)nn1 (single isomer, unassigned)	120 µg/mL (≈ 239 µM)	480 µg/mL (≈ 957 µM)	240 µg/mL (≈ 478 µM)	240 µg/mL (≈ 478 µM)	120 µg/mL (≈ 239 µM)	480 µg/mL (≈ 957 µM)	> 480 µg/mL	240 µg/mL (≈ 478 µM)	240 µg/mL (≈ 478 µM)					
C[C@H](C[C@@H]1CC[C@H]([C@@H](C)C(=O)N2CCN(CC3CCCO3)CC2)O1)n1cc(C#CCOc2cccc(-c3ccccc3)c2)nn1 (some centres not stated)			590 µg/mL (≈ 964 µM)	150 µg/mL (≈ 245 µM)		290 µg/mL (≈ 474 µM)	> 590 µg/mL	290 µg/mL (≈ 474 µM)	880 µg/mL (≈ 1440 µM)	inactive	inactive	inactive		
CCCCN(CC#Cc1cn([C@H](C)C[C@@H]2CC[C@H]([C@@H](C)C(=O)N(C)Cc3ccccc3)O2)nn1)CCCC				250 µg/mL (≈ 479 µM)	500 µg/mL (≈ 958 µM)	250 µg/mL (≈ 479 µM)	500 µg/mL (≈ 958 µM)		250 µg/mL (≈ 479 µM)	inactive		inactive	inactive	inactive
